Vif imaging – HIV Vif self-association inhibitors, primary screen, imaging, HEK293T, single point. HEK293T cells, Vif self-association by quenched fluorescence, 24 h. inhibition, % at 7.49 µM. 340,000 tested, 0.35% active; in the data active means inhibition above about 50%, passing the limit was not always enough
NTR1 ag – agonists of human NTR1, primary screen, imaging, U2OS cells, beta-arrestin-GFP, high content. Neurotensin receptor type 1 (Homo sapiens), P30989. NTR1-U2OS beta-arrestin-GFP spot imaging, agonist mode. activation, % at 20 µM. 330,000 tested, 0.17% active;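 active means activation at or above 40% of the spot to cytoplasm intensity ratio, with at least 20 cells analyzed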
V-ATPase pHluor – regulators of yeast V-ATPase proton pumping, primary screen, pHLuorin cytosolic pH fluorescence; S. cerevisiae; response, % at 10 µM; 350,000 tested, 0.37% active; AID 504577, 2011; in the data active means response mostly above about 7.3%, no sharp cut-off; inactive means mostly below about 5.4%; further: actives read high
SR-BI DiI inh – inhibitors of SR-BI mediated HDL lipid uptake, primary screen, ldlA[mSR-BI] cells, fluorescence, single point; 320,000 tested, 0.96% active; inhibition, % at 12.5 µM; Scavenger receptor class B member 1 (Mus musculus), Q61009; ldlA[mSR-BI] CHO cells, DiI-HDL uptake fluorescence, 3 h; AID 488896, 2010;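 active means mean replicate inhibition of at least 70% and a set share of replicates each scoring 70 or more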
Target sequence (Q61009 whole entry, looked up): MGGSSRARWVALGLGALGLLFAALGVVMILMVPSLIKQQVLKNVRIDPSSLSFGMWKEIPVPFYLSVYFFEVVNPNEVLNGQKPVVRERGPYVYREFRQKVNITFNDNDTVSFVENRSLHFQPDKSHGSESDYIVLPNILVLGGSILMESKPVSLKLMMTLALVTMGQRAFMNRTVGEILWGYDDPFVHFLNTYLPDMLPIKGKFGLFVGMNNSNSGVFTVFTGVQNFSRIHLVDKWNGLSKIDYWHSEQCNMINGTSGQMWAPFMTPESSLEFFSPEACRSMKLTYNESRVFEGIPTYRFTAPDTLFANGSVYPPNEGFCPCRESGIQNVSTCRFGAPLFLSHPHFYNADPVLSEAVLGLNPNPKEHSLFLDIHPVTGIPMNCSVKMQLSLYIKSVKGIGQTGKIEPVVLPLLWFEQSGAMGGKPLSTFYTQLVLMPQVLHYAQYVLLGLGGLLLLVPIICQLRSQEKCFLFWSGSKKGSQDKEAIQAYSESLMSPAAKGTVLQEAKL
SR-BI uptake up – activators of SR-BI mediated DiI-HDL uptake, primary screen, ldlA[mSR-BI] CHO cells, DiI fluorescence. 320,000 tested, 0.096% active. activation, % at 12.5 µM. 3 h; 100 = double the neutral-control signal;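 active means mean replicate activation of at least 60% and every replicate at or above 60%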
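System: LDL receptor-deficient CHO ldlA cells overexpressing murine SR-BI | Timing: 3 h uptake period with compound, 37 °C | Medium: HEPES-buffered (25 mM, pH 7.4) F12 plus 0.5% BSA | Dosing: Single-point compound dose | Signal: Bottom-read fluorescence, 550/595 nm | Read-out: Retained DiI signal reflecting DiI-HDL uptake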
CaV13 ICDI inh – Primary screen for inhibitors of IQ motif and Ca2+-dependent inactivation inhibitor domain binding in CACNA1D, Förster resonance energy transfer in living cells, …. HEK cells, CFP/YFP FRET ICDI-IQ, plate reader, 10 min; percent FRET-ratio fall versus neutral wells. inhibition, % at 12.3 µM. 340,000 tested, 0.098% active. AID 743397;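 active means mean replicate inhibition of at least 30% and at least 1% of replicates passing that level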
Each line names hits and unclear results; the compound was inactive in the other large screens; ! = not confirmed by another sample. Compounds with a hit are over-represented: about 1.7% of the library has one in this group of screens.

COc1ccc(CC(=O)N/N=C(/C)c2ccco2)cc1	none
Cc1oc(-c2ccccc2F)nc1CS(=O)CC(=O)NC1CCCC1 (stereo not given)	SR-BI DiI inh 85.1
Cc1ccc(/C=N/NC(=O)c2c(-c3ccccc3)noc2C)c(O)c1	SR-BI DiI inh 108
OC(CNCCc1ccc(C(F)(F)F)cc1)COC(c1ccccc1)c1ccccc1 (stereo not given)	NTR1 ag 66
N#Cc1ccc(C(=O)CSc2n[nH]c(=O)n2-c2cccnc2)cc1	none (no result: SR-BI DiI inh, SR-BI uptake up)
CN(C)CCCNCCCNC(=O)c1ccco1	Vif imaging 65!
Cc1ccc(NC(=O)c2cc(NC(=O)c3ccco3)ccc2N2CCOCC2)cc1Cl	SR-BI DiI inh 73.6
O=C(N/N=C/c1ccccc1C(=O)O)c1cccc(S(=O)(=O)N2CCOCC2)c1	none
CCN(CC)c1ccc(NC(=O)c2ccc3c(c2)c(C)c(C)n3C)cc1	SR-BI DiI inh 90.0
O=C(N/N=C/c1sc(N2CCOCC2)nc1-c1ccccc1)c1ccccc1Cl	SR-BI DiI inh 83
Cc1cccc(S(=O)(=O)N(C)C[C@@H]2OCc3cn(nn3)CCCC(=O)N([C@@H](C)CO)C[C@H]2C)c1	none (no result: NTR1 ag, SR-BI DiI inh, SR-BI uptake up)
O=C(COc1cccc(NC(=O)c2ccco2)c1)c1ccc(F)cc1	V-ATPase pHluor 18.7 (no result: CaV13 ICDI inh)
CNNC(=S)NC1CC2CC1C1C=CCC21 (stereo not given)	CaV13 ICDI inh 41.3
COc1ccccc1NC(=O)c1cc(-c2ccc(OC)c(OC)c2)nc2ccccc12	none
O=C(Nc1ccccc1)Nc1ccc(O)c2ccccc12	none (no result: Vif imaging, SR-BI DiI inh, SR-BI uptake up, CaV13 ICDI inh)
CCC(C)NCCOCCOc1ccc(Cl)c2ccccc12 (stereo not given)	none
CN(C)CCCNc1ncnc2sc(-c3ccccc3)cc12	none (no result: SR-BI DiI inh, SR-BI uptake up)
Cc1ccc(NC(=O)CC2Nc3ccccc3NC2=O)cc1Cl (stereo not given)	none (no result: NTR1 ag)
COc1ccc(NC(=O)COC(=O)Cc2c[nH]c3ccccc23)cc1Cl	Vif imaging 54.8
COc1ccccc1Nc1nc(-c2sc(NC(=O)C(C)(C)C)nc2C)cs1	SR-BI DiI inh 84.6
NS(=O)(=O)c1ccc(N2CCOCC2)c(C(=O)NCc2cccs2)c1	Vif imaging inconclusive
Cc1cc(C(=O)CSc2nnc(N)s2)c(C)n1CCc1ccc(F)cc1	none
CC1=Nc2ccccc2/C1=C\c1nc(-c2ccccc2)oc1O	none (no result: SR-BI uptake up)
COC(=O)c1ccc(NC(=O)c2cccc(NC(=O)c3ccco3)c2)cc1	SR-BI uptake up 749.2
COc1cc(CNCc2ccccc2)c(Br)cc1OC1CCCC1	Vif imaging 75
Cc1cccc(N2CCN(C(=O)C3CCN(c4ncnc5c4nc4n5CCCCC4)CC3)CC2)c1C	SR-BI DiI inh 74
COc1ccccc1N1CCN(C2CCCN(S(=O)(=O)c3cccc(Cl)c3)C2)CC1 (stereo not given)	SR-BI DiI inh inconclusive
COc1ccc(C(=O)CSc2nnc(-c3cc(C)on3)o2)cc1	none
COc1ccc(CCn2c(=N)c(C(=O)NCCN3CCOCC3)cc3c(=O)n4cccc(C)c4nc32)cc1OC	none (no result: SR-BI uptake up)
COc1ccc(NC(=O)c2ccccc2NS(C)(=O)=O)cc1OC	none (no result: CaV13 ICDI inh)
O=C1c2cc(S(=O)(=O)NCCCO)ccc2-c2ccc(S(=O)(=O)NCCCO)cc21	none
CCOc1c(C(N)=O)c(-c2ccccc2)c2c(=O)[nH]c3ccccc3n12	Vif imaging 32 (no result: CaV13 ICDI inh)
CCN(CC(=O)Nc1cc(Cl)cc(Cl)c1)CC(=O)NC1CCS(=O)(=O)C1 (stereo not given)	Vif imaging 54
CCc1ccc(CN(C)C(=O)C2CCC(=O)N(CC3CCCCC3)C2)cc1 (stereo not given)	none
CC(=O)Nc1ccc(NC(=O)C(C)OC(=O)C2CCN(S(=O)(=O)c3cccs3)CC2)cc1 (stereo not given)	none
O=C(N/N=C/c1cccn1-c1ccc(O)cc1)c1cccc2ccccc12	SR-BI DiI inh 77
COC(=O)C1SCC2C(=O)N(Cc3ccc(F)cc3)CC(=O)N21 (stereo not given)	none
O=C(N/N=C/c1ccccc1)c1cccc2ccccc12	none
O=S(=O)(NC1CCN(Cc2ccccc2)CC1)c1cccc(S(=O)(=O)N2CCOCC2)c1	V-ATPase pHluor 15
Cc1cc(S(=O)(=O)N2CCOCC2)ccc1OCC(=O)NCCN1CCOCC1	Vif imaging 71
CN(C)S(=O)(=O)c1cccc(NC(=O)/C=C/c2ccc(S(=O)(=O)N3CCOCC3)cc2)c1	none
Cn1c(=O)c([N+](=O)[O-])c(Cl)c2ccccc21	V-ATPase pHluor 32.3 (no result: NTR1 ag)
Cc1ccc(/C=N\NC(=O)c2ccc3c(c2)OCO3)o1	none
CCC(C)Sc1ccc([C@H]2N[C@@](C)(C(=O)OC)[C@H]3C(=O)N(CC)C(=O)[C@@H]23)cc1 (stereo not given in full)	none
COc1ccc(C(=O)/C=C/Nc2ccc(S(=O)(=O)Nc3onc(C)c3C)cc2)cc1	none
Nc1nnn(CC(=O)N/N=C/c2ccc(Cl)cc2Cl)n1	none
COc1cccc(NC(=O)N(C)C[C@@H]2OCc3cnnn3CCCC(=O)N([C@H](C)CO)C[C@@H]2C)c1	none (no result: NTR1 ag, SR-BI DiI inh, SR-BI uptake up)
CC1(C(=O)NS(=O)(=O)c2cccc(F)c2)CCN1C(=O)CC1CCCC1 (stereo not given)	none (no result: NTR1 ag, V-ATPase pHluor, SR-BI DiI inh, SR-BI uptake up)
O=[N+]([O-])/C=C/c1c(OCc2ccccc2)ccc2ccccc12	NTR1 ag 61.3 (no result: Vif imaging, CaV13 ICDI inh)
O=C1C=C(c2ccc(-c3ccccc3)cc2)C[C@@H](c2ccc(F)cc2)C1	none
O=C(Nc1ccc(Cl)cc1)Nc1nc(-c2ccccc2)cs1	none
Cc1ccc(-n2c(C)cc(/C=N/NC(=O)Cn3c4ccccc4c(=O)c4ccccc43)c2C)cc1	CaV13 ICDI inh active
CC(=O)NC(=S)Nc1ccccc1F	Vif imaging 58 (no result: SR-BI DiI inh, SR-BI uptake up)
CNC(=O)C1(C)C=CC2(CCCCC2)N1C(=O)OC (stereo not given)	none
COc1ccc(NC(=O)c2cc(-c3cc(OC)c(OC)c(OC)c3)nc3ccccc23)cc1OC	SR-BI DiI inh 85.3
CS(=O)(=O)c1ccc(C(=O)OCC(=O)NC23CC4CC(CC(C4)C2)C3)cc1[N+](=O)[O-]	NTR1 ag 68 (no result: Vif imaging)
CCC(C)NC(=O)CC(C)C (stereo not given)	none

Assay outcomes deposited in PubChem BioAssay by several laboratories.
